# Experiment: Antiglycation activity assessed as inhibition of BSA-derived advance glycated end product formation after 9 days by spectrophotometry
# Type: physicochemical
# Settings: not given; call rule not given here
# Method in brief: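 BSA (100 mg/ml) incubated with 14 mM methylglyoxal in 0.1 M phosphate buffer pH 7.4 containing NaN₃ (30 mM), aseptic, 37 °C for 9 days, with or without various concentrations of test compounds (DMSO stocks); triplicate samples. AGE-related fluorescence read; % inhibition = (1 − fluorescence of test/fluorescence of control) × 100.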
row,Structure (SMILES),IC50
1,COc1ccc(/C=N/N=C2\C(=O)Nc3ccc(Cl)cc32)cc1OC,Not Active
2,O=C1Nc2ccc(Cl)cc2/C1=N/N=C/c1ccc(F)cc1,Not Active
3,O=C1Nc2ccccc2/C1=N/N=C/c1ccc2ccccc2c1,Not Active
4,O=C1Nc2ccccc2/C1=N/N=C/c1ccc(Cl)c(Cl)c1,Not Active
5,CCOc1ccc(/C=N/N=C2\C(=O)Nc3ccccc32)cc1,Not Active
6,O=C1Nc2c(Cl)ccc(Cl)c2/C1=N/N=C/c1ccccc1F,Not Active
7,O=C1Nc2ccccc2/C1=N/N=C/c1ccc(F)cc1,Not Active
8,Cc1ccc(O)c(/C=N/N=C2\C(=O)Nc3ccccc32)c1,Not Active
9,O=C1Nc2ccc(Cl)cc2/C1=N/N=C/c1ccccc1O,Not Active
10,COc1cccc(/C=N/N=C2\C(=O)Nc3c(Cl)ccc(Cl)c32)c1O,Not Active

# Same assay, conditions: read-out: IC50
row,Structure (SMILES),IC50
1,COc1ccc(/C=N/N=C2\C(=O)Nc3c(Cl)ccc(Cl)c32)cc1OC,366 µM
2,O=C1Nc2ccc(Cl)cc2/C1=N/N=C/c1ccc(O)c(O)c1,469 µM
3,O=C1Nc2ccccc2/C1=N/N=C/c1cccc2ccccc12,380 µM
4,O=C1Nc2ccccc2/C1=N/N=C/c1ccccc1F,362 µM
5,CN(C)c1ccc(/C=N/N=C2\C(=O)Nc3ccccc32)cc1,406 µM
6,COc1cccc(/C=N/N=C2\C(=O)Nc3ccccc32)c1O,359 µM
7,O=C1Nc2ccccc2/C1=N/N=C/c1ccccc1[N+](=O)[O-],244 µM
8,O=C1Nc2ccccc2/C1=N/N=C/c1ccccc1O,444 µM
9,O=C1Nc2ccccc2/C1=N/N=C/c1cc(Cl)ccc1O,634 µM
10,CCOc1ccccc1/C=N/N=C1\C(=O)Nc2ccccc21,416 µM
11,O=C1Nc2ccccc2/C1=N/N=C/c1ccc([N+](=O)[O-])cc1,258 µM
12,O=C1Nc2ccccc2/C1=N/N=C/c1ccc(O)c(O)c1,291 µM
13,O=C1Nc2ccccc2/C1=N/N=C/c1ccc(O)cc1,313 µM
14,O=C1Nc2ccccc2/C1=N/N=C/c1cccc(O)c1,634 µM
15,COc1ccccc1/C=N/N=C1\C(=O)Nc2ccccc21,458 µM
16,O=C1Nc2ccccc2/C1=N/N=C/c1cccc(Cl)c1,312 µM
17,O=C1Nc2c(Cl)ccc(Cl)c2/C1=N/N=C/c1ccc2ccccc2c1,416 µM
18,C[C@@H]1O[C@@H](OC[C@H]2O[C@@H](Oc3c(-c4ccc(O)c(O)c4)oc4cc(O)cc(O)c4c3=O)[C@H](O)[C@@H](O)[C@@H]2O)[C@H](O)[C@H](O)[C@H]1O [RUTIN],294 µM

# Source: ChEMBL document CHEMBL1152678, “Synthesis of bis-Schiff bases of isatins and their antiglycation activity” (Bioorg Med Chem, 2009)
